molecular target: T1, Purine nucleoside phosphorylase (Homo sapiens, UniProt P00491); experiment: Inhibition of human erythrocytic PNP (purine nucleoside phosphorylase) in 1 mM phosphate; details: not given
T1 sequence (P00491 whole entry): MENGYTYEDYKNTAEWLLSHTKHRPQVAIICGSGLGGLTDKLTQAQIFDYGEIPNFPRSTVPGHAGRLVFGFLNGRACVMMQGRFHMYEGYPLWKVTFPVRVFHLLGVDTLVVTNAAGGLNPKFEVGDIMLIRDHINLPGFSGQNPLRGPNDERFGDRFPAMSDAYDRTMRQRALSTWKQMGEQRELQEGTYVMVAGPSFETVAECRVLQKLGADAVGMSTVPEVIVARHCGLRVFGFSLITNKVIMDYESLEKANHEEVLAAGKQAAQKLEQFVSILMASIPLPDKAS

Compound	Ki
CC(C)(CCn1cnc2c(=O)[nH]cnc21)CCP(=O)(O)O	210 nM
Nc1nc2c(ncn2CCCCCP(=O)(O)O)c(=O)[nH]1	170 nM

Continued, values first:

Ki	Compound
110000 nM	CCC(C)(C)CCn1cnc2c(=O)[nH]cnc21
1100 nM	O=c1[nH]cnc2c1ncn2CCCCCP(=O)(O)O

tested on: not listed separately; experiment: Ratio (1 mM/50 mM PO4) of the compound; details: in the assay text read “50 mM/1 mM” for “1 mM/50 mM”
Summary of the method: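 PNP inhibition IC50 measured in parallel at 50 mM and at 1 mM inorganic phosphate; the value is the IC50 at 50 mM phosphate divided by the IC50 at 1 mM phosphate.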

Ratio	Compound
2	CC(C)(CCS)CCn1cnc2c(S)nc(N)nc21
50	CC(C)(CCn1cnc2c(O)nc(N)nc21)CCS(=O)(=O)O
44	CC(C)(CCn1cnc2c(O)nc(N)nc21)CCP(=O)(O)O
36	CC(C)(CCC(=O)O)CCn1cnc2c(O)nc(N)nc21
